From PubChem
Apaf1 inhib: inhibitors of human Apaf-1 apoptosome; AID 489030; reconstituted apoptosome caspase-3 activity, DEVD-Rh110 fluorescence; inhibition, % at 20 µM; 0.71% of 330,000 active; active means inhibition of at least 40% at 20 µM;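 further: plate controls were DMSO wells for no effect and DEVD-CHO caspase inhibitor wells for full effect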
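System: reconstituted apoptosome with Apaf-1, cytochrome c, caspase-9, procaspase-3, dATP; Signal: Rh110 fluorescence intensity; Schedule: 30 min compound preincubation, 50 min activation, room temperature; Reagent: cytochrome c trigger plus (Z-DEVD)2-Rh110 caspase-3 substrate.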
UBC13 polyUb: human UBC13 polyubiquitination inhibition. UBC13 polyubiquitin chain formation, TR-FRET. AID 485273. P61088. inhibition, % at 20 µM. 0.47% of 330,000 active; in the data active means inhibition above about 45%, passing the limit was not always enough; inconclusive means no clear call, values can overlap the other calls
Target sequence (P61088 whole entry, looked up): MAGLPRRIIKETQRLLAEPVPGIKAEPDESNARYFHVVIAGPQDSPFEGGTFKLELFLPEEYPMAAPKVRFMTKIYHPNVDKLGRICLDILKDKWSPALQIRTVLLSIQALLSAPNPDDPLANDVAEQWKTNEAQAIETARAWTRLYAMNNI
ANO1 block: inhibitors of mouse TMEM16A calcium-activated chloride channel | HEK293 TMEM16A/YFP iodide influx fluorescence, ionomycin | normalized B-score (activity score, 25-100; higher = stronger inhibition) at 10 µM | 1.2% of 310,000 active | Q8BHY3;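 active means ratio plate-corrected score three or more library SD toward inhibition, starting fluorescence score within five deviations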;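 further: score derived from kinetic fluorescence span divided by baseline fluorescence per well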
FID counter: fluorescent intercalator displacement, NS3 helicase counter-screen. DNA fluorescent intercalator displacement, fluorescence. AID 1845. 0.17% of 290,000 active. inhibition, % at 7.9 µM; in the data active means inhibition above about 37%;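 further: 0% = vehicle and 100% = reference compound; higher means more ethidium bromide displaced from hairpin DNA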
ANO1 activ: activates or potentiates the mouse TMEM16A chloride channel; 0.3% of 340,000 active; HEK293 TMEM16A/YFP-H148Q/I152L, iodide quench fluorescence; stronger effect = lower value; B-score at 10 µM; Q8BHY3;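 active means fluorescence-ratio B-score plate-corrected deviation score at least 3 library SD below zero, with starting fluorescence score within 5 deviations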;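 further: channel opened by trigger with iodide after compound preincubation; score built on the fluorescence ratio of max minus min over baseline; more negative score means more quench and so TMEM16A activation or potentiation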
* marks the source's active call; other numbers are inactive results; i = inactive; ? = inconclusive; · = no result shown. This is a sample that favours compounds with a hit; in the whole collection about 2.4% have one here.

SMILES	Apaf1 inhib	UBC13 polyUb	ANO1 block	FID counter	ANO1 activ
COc1ccc(-c2nc(CSCC(=O)NCc3ccco3)c(C)o2)cc1	8	10	100*	-22	i
O=C(O)c1cc(-c2c[nH]c3ccccc23)nc2cc3ccccc3cc12	11	6	i	-21	i
CCC(NC(=O)c1ccccc1NC(=O)c1ccccc1)C(=O)NNC(=O)c1cccnc1 (configuration not stated)	-24	7	i	-10	i
O=S(=O)(c1ccccc1)[C@@]1(c2ccc(Br)cc2)C[C@@H]2ON=C(c3ccccc3)[C@@H]2C1	16	-7	i	·	i
O=C(NCc1ccccc1)C1(CC2CC(c3ccccc3)=NO2)CCNCC1 (configuration not stated)	47*	40	·	·	i
CCN(CC)S(=O)(=O)c1cc(NC(=O)CNc2cccc(S(=O)(=O)N3CCCC3)c2)ccc1C	15	3	100*	·	i
CCC(=O)NC1=C(NC(C)c2ccccc2)C(=O)c2ccccc2C1=O (configuration not stated)	5	-72	i	1	i
C/C(CCc1ccc2c(c1)OCO2)=N\N=C(/N)SC1CC(=O)N(c2ccccc2F)C1=O (configuration not stated)	-2	-9	i	-10	i
CCOC(=O)c1ccc(S(=O)(=O)N2CCC(N3CCCCC3)CC2)cc1	-4	47*	i	0	i
CCN(CC)CCNC(=O)c1ccc(NC(=O)c2cn(-c3ccccc3)nc2-c2cccs2)cc1	25	103*	25*	29	i
CC(C)C[C@H](NC(=O)c1nc[nH]c1C(=O)NCC(=O)OCc1ccccc1)C(=O)OC(C)(C)C	22	-16	i	-44	-15*
c1ccc(Cn2nnnc2C(c2cccs2)N2CCc3ccccc3C2)cc1 (configuration not stated)	9	3	i	-13	i
CC(C)c1nc(CNC(=O)C2CCC(=O)N(CCc3ccc(Cl)cc3)C2)no1 (configuration not stated)	1	0	i	-25	i
COc1ccc(-c2oc(NC(=O)CCl)c(C#N)c2-c2ccc(OC)cc2)cc1	12	9	100*	-16	i
Cc1ccc(NC(=S)Nc2ccc(Cl)c(Cl)c2)c(OC(F)F)c1	0	-8	100*	0	i
C#CCOCCOCCOCCNc1nc(N2CCN(C(=O)[C@H](CCC(=O)O)n3cc(C(N)CC(C)C)nn3)CC2)nc(N2CCN(C(=O)[C@H](Cc3cc4ccccc4[nH]3)n3cc(C(N)CC(C)C)nn3)CC2)n1 (some centres not stated)	-3	2	i	19	i
CN1C(=O)NC(c2cccc([N+](=O)[O-])c2)C2=C1CCCC2=O (configuration not stated)	7	-2	i	0	i
N/C(=N\OC(=O)COc1ccc2ccccc2c1Br)c1cccnc1	13	-6	25*	-6	·
CCc1ccc(N2CC(C(=O)Nc3ccc4c(c3)OCCO4)CC2=O)cc1 (configuration not stated)	2	7	i	-32	i
CN(C)CCCN(C(=O)c1cc(-c2cccs2)nc2ccccc12)c1nc2ccc(F)cc2s1	25	18	i	40*	i
COc1ccc(CNC(=O)CC23CC4CC(CC(C4)C2)C3)cc1OC	-2	4	i	-34	i
O=[N+]([O-])c1ccc(-c2cnc(SCc3ccccc3Cl)[nH]2)cc1	7	-5	100*	9	i
O=C(Nc1ccc([N+](=O)[O-])cc1Cl)c1cc(Cl)ccc1O	4	-24	100*	·	i
Cc1ccc(C(=O)CSC2=C(C#N)C(c3ccco3)CC(=O)N2)c(C)c1 (configuration not stated)	13	-4	25*	-17	i
Cc1ccc(Oc2c(C(N)=O)cc([N+](=O)[O-])cc2[N+](=O)[O-])cc1	-2	5	i	14	i
SMILES	Apaf1 inhib	UBC13 polyUb	ANO1 block	FID counter	ANO1 activ
CCCc1cc(C(=O)Nc2ccc(C(=O)c3ccc(F)cc3)cc2)n(C)n1	27	8	100*	-39	i
O=C(CCc1nnc(CCc2ccccc2)o1)NC(c1cccnc1)C(F)(F)F (configuration not stated)	-18	10	i	-17	i
Clc1ccc(-c2nnc3sc(Cc4cccs4)nn23)cc1	58*	6	i	-7	i
Cc1ccc(C(C)C)c(OCC(=O)NCC(c2cccs2)N2CCOCC2)c1 (configuration not stated)	10	2	100*	·	i
O=C(O)c1ccc(NC2=C(Cl)C(=O)c3ccccc3C2=O)cc1	30	-84	100*	0	i
O=C(Cn1c(=O)oc2ccccc21)N1CCCC1	1	3	i	-6	i
O=C(Cc1ccc2c(c1)OCCO2)Nc1ccc(Cl)c(S(=O)(=O)N2CCOCC2)c1	-2	3	·	·	i
CCC(C)Nc1ccc(NC(C)CC)cc1 (configuration not stated)	43*	-11	·	·	i
CCCC(NCC(O)COc1ccc(-c2ccccc2)cc1)c1ccccc1 (configuration not stated)	24	28	i	41*	i
O=C(c1ccccc1)c1ccc(C(=O)N2CCOCC2)cc1	-3	0	i	-6	i
O=C(COC(=O)c1ccccc1C(=O)c1ccccc1)Nc1ccc(SC(F)F)cc1	11	9	100*	-19	i
O=C(Nc1ccc2oc(-c3ccccc3)nc2c1)c1ccc2c(c1)OCCO2	1	0	25*	-5	i
O=C1c2c(O)ccc(O)c2C(=O)c2c(NCCNCCO)ccc(NCCNCCO)c21	78*	34	i	·	i
Cc1ccc(C(=O)OC(C)C(=O)N(C)C2CCCCC2)cc1S(=O)(=O)N1CCCCC1 (configuration not stated)	14	6	·	·	i
CC(C)CN(CC(C)C)C(=O)CCCC(=O)N(CC(C)C)CC(C)C	8	-2	i	-38	i
CCCN(C(=O)/C=C/c1nc2ccccc2s1)C1CCS(=O)(=O)C1 (configuration not stated)	17	-10	·	·	i
O=C(NCC1OCCCN1S(=O)(=O)c1cc(F)ccc1F)C(=O)NC1CCCCC1 (configuration not stated)	2	-10	i	-15	i
O=C(C1CCCN(S(=O)(=O)c2cccc3nsnc23)C1)N1CC=C(c2ccccc2)CC1 (configuration not stated)	20	-3	i	-23	i
CCCc1nc(SCC(=O)N2CCCCCC2)c2c(=O)n(C)c(=O)n(C)c2n1	·	·	i	-30	·
C=CCN(CC=C)S(=O)(=O)c1ccc(NC(=S)NC(=O)C2CC2)cc1	25	-4	i	-24	i
CC(C)(C)NC(=O)NC(=O)CSc1nnc(COc2ccccc2Cl)o1	29	-6	100*	-24	i
O=C(c1cccc(S(=O)(=O)N2CCN(c3ccc(F)cc3)CC2)c1)N1CCCCCCC1	42*	28	i	·	i
Cc1[nH]c2ccccc2c1C(=O)CSC(=S)N1CCCCC1	-3	-6	i	-3	-12*
O=C(Nc1cccc(C(F)(F)F)c1)N1CCC(c2nc(-c3ccc(F)cc3)no2)CC1	6	-13	25*	-8	i
Cc1ccc(N2CCN(C(=O)CNS(=O)(=O)c3ccc(Br)s3)CC2C)cc1 (configuration not stated)	-2	-2	100*	-28	i
Cc1ccc(NC(=O)c2c(Cl)nc3ccccn23)cc1	2	-6	i	-9	-6.1*
